# Columns and labels:
# [1] = system: Rattus norvegicus; test: Gastric antisecretory activity in pylorus-ligated rat at a concentration of 50 mg/kg po, expressed as increase in mean pH; NS means no significant change.; format: functional, organism-based; design: dose 50 mg/kg
# Procedure, shortened: (§1)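 Male Carworth Farms rats (270–360 g), fasted 18 h with water; compound in PEG 200 by gavage 1 h before pylorus ligation under ether. Killed 2 h after ligation; juice centrifuged, volume and pH measured, supernatant titrated with NaOH to pH 7.4, output = volume × titre. Mean of six to seven animals against controls.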
# [2] = system: Rattus norvegicus; test: Gastric antisecretory activity in pylorus ligated rat at a concentration of 50 mg/kg po, expressed as % decrease in mean titratable acid output of gastric juice in treated vs. control groups; NS means no significant change.; format: functional, organism-based; design: dose 50 mg/kg; procedure, shortened: as §1
# [3] = system: Rattus norvegicus; test: Effect of intraduodenal administration of compound on acid secretion inhibition in the PLR; Value ranges from 0.9-4.7; format: functional
# [4] = system: Rattus norvegicus; test: Gastric antisecretory activity in pylorus-ligated rat at a concentration of 50 mg/kg perorally, expressed as increase in mean pH.; format: functional; settings: route oral; procedure, shortened: as §1
# [5] = system: Rattus norvegicus; test: Effect of intraduodenal administration of compound on acid secretion inhibition in the PLR; Value ranges from 0.5-2.7; format: functional
# [6] = system: Rattus norvegicus; test: Effect of peroral administration of compound on acid secretion inhibition in the PLR; Value ranges from 8.8-14.7; format: functional
# [7] = system: Rattus norvegicus; test: Effect of intraduodenal administration of compound on acid secretion inhibition in the PLR; Value ranges from 4.7-9; format: functional
# [8] = system: Rattus norvegicus; test: Effect of peroral administration of compound on acid secretion inhibition in the PLR; Value ranges from 4.1-12.1; format: functional
# [9] = system: Rattus norvegicus; test: Gastric antisecretory activity in pylorus ligated rat at a concentration of 50 mg/kg perorally, expressed as % decrease in mean titratable acid output of gastric juice in treated vs. control groups.; format: functional; settings: route oral; procedure, shortened: as §1
# [10] = system: Rattus norvegicus; test: Effect of peroral administration of compound on acid secretion inhibition in the PLR; NS means no significant dose response.; format: functional, organism-based
# Procedure, shortened: (§2)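 Rats (male Carworth Farms, 270–360 g) fasted 18 h; compound in PEG 200 by gavage 1 h before pylorus ligation under ether, six per group. Gastric contents collected 2 h post-ligation; pH, volume, titre (NaOH to pH 7.4) measured, output = volume × titre.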
# [11] = system: Rattus norvegicus; test: Gastric antisecretory activity, in pylorus ligated rat (PLR,50 mg/kg po), expressed as increase in mean pH; format: functional; procedure, shortened: as §1
# [12] = system: Rattus norvegicus; test: Gastric antisecretory activity, in pylorus ligated rat (PLR,50 mg/kg po), expressed as % decrease in mean titratable acid output of gastric juice in treated vs. control groups; format: functional; procedure, shortened: as §1
# [13] = system: Rattus norvegicus; test: Effect of intravenous administration of compound on acid secretion inhibition in the PLR; Value ranges from 4.0-19.3; format: functional
# Procedure, shortened: (§3)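 Male Carworth Farms rats (270–360 g), fasted 18 h, pylorus ligated under ether; compound in PEG 200 given intravenously at ligation, six rats per group. Gastric contents taken 2 h after ligation, centrifuged, titrated with NaOH to pH 7.4; output = volume × titre.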
# [14] = system: Rattus norvegicus; test: Effect of peroral administration of compound on acid secretion inhibition in the PLR; Value ranges from 4.3-16.3; format: functional; procedure, shortened: as §2
# [15] = system: Rattus norvegicus; test: Effect of intravenous administration of compound on acid secretion inhibition in the PLR; Value ranges from 1.8-5.9; format: functional; procedure, shortened: as §3
# [16] = system: Rattus norvegicus; test: Effect of intraduodenal administration of compound on acid secretion inhibition in the PLR; Value ranges from 0.2-2.1; format: functional
# [17] = system: Rattus norvegicus; test: Effect of intraduodenal administration of compound on acid secretion inhibition in the PLR; Value ranges from 0.3-2.9; format: functional
# [18] = system: Rattus norvegicus; test: Effect of peroral administration of compound on acid secretion inhibition in the PLR; Value ranges from 2.6-8.5; format: functional; procedure, shortened: as §2
# [19] = system: Canis familiaris; test: Effect on pentagastrin-induced acid secretion in gastric fistula dogs, at 1 mg/kg, iv for 1 h; format: functional, Canis lupus familiaris, Stomach
# Procedure, shortened: (§4)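 Four chronic gastric fistula dogs (11.2–16.2 kg), fasted 24 h, saline infused via saphenous vein, then pentagastrin 8 (μg/kg)/h for maximal stimulation. After 1 h acid plateau, compound given 1 mg/kg iv in PEG 200. Juice collected at 15-min intervals and centrifuged; titratable acid output from volume × titre, as mean ± SE, equivalents per hour.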
# [20] = system: Rattus norvegicus; test: Effect of peroral administration of compound on acid secretion inhibition in the PLR; Value ranges from 4.7-14.9; format: functional; procedure, shortened: as §2
# [21] = system: Canis familiaris; test: Effect on pentagastrin-induced acid secretion in gastric fistula dogs, at 1 mg/kg, iv for 3 h; format: functional, Canis lupus familiaris, Stomach; procedure, shortened: as §4
# [22] = system: Rattus norvegicus; test: Antisecretory activity in PLR after pre-incubation in gastric juice at pH 1.0 for 60 min at 15 mg/kg dose, measured as acid output; format: functional
# Procedure, shortened: (§5)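 Male Carworth Farms rats (270–360 g), fasted 18 h with water, pylorus ligated under ether. Compound in PEG 200 (80 mg/mL) added to gastric juice from separate 4-h ligated rats (stored frozen) at 7.5 mg/mL, juice neutralized with 1.0 N NaOH before or after addition, or left untreated (pH 1.0). Given intraduodenally right after ligation. Juice collected 2 h later; volume, titre (NaOH to pH 7.4), output = volume × titre.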
# [23] = system: Rattus norvegicus; test: Antisecretory activity in PLR after pre-incubation in neutralized juice for 60 min at 15 mg/kg dose, measured as acid output; format: functional; procedure, shortened: as §5
# [24] = system: Rattus norvegicus; test: Antisecretory activity in PLR after preincubation in gastric juice at pH 1.0 for 2 min at 15 mg/kg dose, measured as acid titreated; format: functional; procedure, shortened: as §5
# [25] = system: Rattus norvegicus; test: Effect of intraduodenal administration of compound on acid secretion inhibition in the PLR; Value ranges from 0.8-4.8; format: functional
# [26] = system: Rattus norvegicus; test: Antisecretory activity in PLR after pre-incubation in gastric juice at pH 1.0 for 30 min at 15 mg/kg dose, measured as volume
# [27] = system: Rattus norvegicus; test: Antisecretory activity in PLR after pre-incubation in neutralized juice for 60 min at 15 mg/kg dose, measured as volume; format: functional; procedure, shortened: as §5
# [28] = system: Rattus norvegicus; test: Effect of intravenous administration of compound on acid secretion inhibition in the PLR; Value ranges from 0.9-5.3; format: functional; procedure, shortened: as §3
# [29] = system: Rattus norvegicus; test: Antisecretory activity in PLR after pre-incubation in gastric juice at pH 1.0 for 30 min at 15 mg/kg dose, measured as acid output; format: functional; procedure, shortened: as §5
# [30] = system: Rattus norvegicus; test: Antisecretory activity in PLR after pre-incubation in gastric juice at pH 1.0 for 2 min at 15 mg/kg dose, measured as volume; format: functional; procedure, shortened: as §5
# [31] = system: Rattus norvegicus; test: Effect of intraduodenal administration of compound on acid secretion inhibition in the PLR; Value ranges from 1.4-7.8; format: functional
# [32] = system: Rattus norvegicus; test: Antisecretory activity in PLR after preincubation in gastric juice at pH 1.0 for 60 min at 15 mg/kg dose, measured as volume; format: functional; procedure, shortened: as §5
# [33] = system: Rattus norvegicus; test: Effect of intravenous administration of compound on acid secretion inhibition in the PLR; Value ranges from 0.3-2.7; format: functional; procedure, shortened: as §3
# [34] = system: Rattus norvegicus; test: Antisecretory activity in PLR after pre-incubation in gastric juice at pH 1.0 for 30 min at 15 mg/kg dose, measured as acid titreated; format: functional; procedure, shortened: as §5
# [35] = system: Canis familiaris; test: Effect on pentagastrin-induced acid secretion in gastric fistula dogs, at 1 mg/kg, iv for 2 h; format: functional, Canis lupus familiaris, Stomach; procedure, shortened: as §4
# [36] = system: Rattus norvegicus; test: Antisecretory activity in PLR after pre-incubation in gastric juice at pH 1.0 for 60 min at 15 mg/kg dose, measured as acid titreated; format: functional; procedure, shortened: as §5
# [37] = system: Rattus norvegicus; test: Antisecretory activity in PLR after pre-incubation in neutralized juice for 60 min at 15 mg/kg dose, measured as acid titreated; format: functional; procedure, shortened: as §5
# [38] = system: Rattus norvegicus; test: Antisecretory activity in PLR after pre-incubation in gastric juice at pH 1.0 for 2 min at 15 mg/kg dose, measured as acid output; format: functional; procedure, shortened: as §5
# [39] = system: Rattus norvegicus; test: Effect of intravenous administration of compound on acid secretion inhibition in the PLR; Value ranges from 0.7-5.0; format: functional; procedure, shortened: as §3
# [40] = system: Rattus norvegicus; test: Effect of peroral administration of compound on acid secretion inhibition in the PLR; Value ranges from 4.0-13.6; format: functional; procedure, shortened: as §2
# [41] = system: Rattus norvegicus; test: Effect of intraduodenal administration of compound on acid secretion inhibition in the PLR; Value ranges from 0.6-6.7; format: functional
# [42] = system: Rattus norvegicus; test: Effect of intraduodenal administration of compound on acid secretion inhibition in the PLR; Value ranges from 0.5-4.4; format: functional
# [43] = system: Rattus norvegicus; test: Effect of intravenous administration of compound on acid secretion inhibition in the PLR; Value ranges from 1.5-9.5; format: functional; procedure, shortened: as §3
# [44] = system: Rattus norvegicus; test: Effect of peroral administration of compound on acid secretion inhibition in the PLR;Value ranges from 3.6-12.2; format: functional; procedure, shortened: as §2
compound,measurement,setting,value
O=C(NC1c2ccccc2Oc2ccccc21)c1ccccc1O,Delta pH,[1],Not significant
same,Delta TAO,[2],Not significant
CC(Cc1ccccn1)NC1c2ccccc2Oc2ccccc21 (configuration not stated),Volume,[3],2.2 ml 2hr-1
same,Delta pH,[4],3.8
same,Acid output,[5],1.3 u equiv of [H+] 2hr-1
same,ED50,[6],11.4 m equiv [H+] l-1
same,ED50,[7],6.3 m equiv [H+] l-1
same,Acid output,[8],7.3 u equiv of [H+] 2hr-1
same,Delta TAO,[9],89
same,ED50,[10],Not significant
CCO/C(C)=N\C1c2ccccc2Oc2ccccc21,Delta pH,[11],4.4
same,Delta TAO,[12],97
O=CNNC1c2ccccc2Oc2ccccc21,Delta pH,[11],2
same,Delta TAO,[12],80
CN(C)C1CCCN(C2c3ccccc3Oc3ccccc32)C1 (configuration not stated),Delta pH,[4],3.1
same,ED50,[13],6.3 mg/kg
same,ED50,[14],8.9 mg/kg
same,ED50,[15],3.2 mg/kg
same,ED50,[16],0.9 mg/kg
same,ED50,[17],1.2 mg/kg
same,Delta TAO,[9],80
same,ED50,[10],Not significant
CN(CCc1ccccn1)C1c2ccccc2Oc2ccccc21,Delta pH,[4],5.6
same,Delta TAO,[9],99
same,ED50,[18],4.8 mg/kg
same,ED50,[10],Not significant
CCN1CCCC(NC2c3ccccc3Oc3ccccc32)C1 (configuration not stated),Acid output,[19],3.37 u equiv hr-1
same,Change,[19],-72%
same,ED50,[20],8.9 mg/kg
same,Acid output,[21],4.6 u equiv hr-1
same,Change,[21],-62%
same,Acid output,[22],324 u equiv 2hr-1
same,Delta pH,[4],5.6
same,Acid output,[23],70 u equiv 2hr-1
same,Acid titer,[24],43 m equiv l-1
same,ED50,[25],2.3 mg/kg
same,Volume,[26],6 mL
same,Volume,[27],2.5 mL
same,ED50,[28],2.3 mg/kg
same,Acid output,[29],367 u equiv 2hr-1
same,Volume,[30],4.6 mL
same,ED50,[31],3.8 mg/kg
same,Volume,[32],5.6 mL
same,ED50,[33],1.2 mg/kg
same,Acid titer,[34],62 m equiv l-1
same,Delta TAO,[9],98
same,Acid output,[35],2.46 u equiv hr-1
same,Change,[35],-80%
same,Acid titer,[36],59 m equiv l-1
same,Acid titer,[37],26 m equiv l-1
same,Acid output,[38],191 u equiv 2hr-1
same,ED50,[10],Not significant
O=C1CCC(=O)N1C1c2ccccc2Oc2ccccc21,Delta pH,[1],Not significant
same,Delta TAO,[2],Not significant
NC(=O)N(O)C1c2ccccc2Oc2ccccc21,Delta pH,[11],1.9
same,Delta TAO,[12],88
c1ccc2c(c1)Oc1ccccc1C2NCCn1ccnc1,ED50,[39],2 mg/kg
same,ED50,[40],7.7 mg/kg
same,Delta pH,[4],5.8
same,ED50,[41],2.4 mg/kg
same,ED50,[42],1.7 mg/kg
same,ED50,[43],3.3 mg/kg
same,Delta TAO,[9],98
same,ED50,[10],Not significant
CN1CCN(C2c3ccccc3Oc3ccccc32)CC1,Delta pH,[4],5.4
same,ED50,[44],6.8 mg/kg
same,Delta TAO,[9],97
same,ED50,[10],Not significant
O=C(NC1c2ccccc2Oc2ccccc21)OCc1ccccc1,Delta pH,[1],Not significant
same,Delta TAO,[2],Not significant
CN(C1c2ccccc2Oc2ccccc21)C1c2ccccc2Oc2ccccc21,Delta pH,[1],Not significant
same,Delta TAO,[9],72

# Source: ChEMBL document CHEMBL1122278, “Gastric antisecretory 9H-xanthen-9-amines” (1983)
